Assay [1] concerns the target T1, PDZ2 (second PDZ domain, 1361-1456) from human PTP1E/PTPL1 (Homo sapiens, UniProt Q12923).
T1 sequence (Q12923 1361-1456): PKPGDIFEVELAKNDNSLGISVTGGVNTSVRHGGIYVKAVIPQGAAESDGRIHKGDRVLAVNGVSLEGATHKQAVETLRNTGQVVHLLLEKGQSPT
In words: NMR titration binding affinity of peptide to PDZ2. The procedure, abridged: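 NMR titration of test peptide into PDZ2 expressed in E. coli BL21(DE3), 1 mM, in 150 mM NaCl, 50 mM sodium phosphate pH 6.8, 10% D2O, at 25 °C on 500/600 MHz spectrometers. Protein concentration by UV absorbance at 280 nm; Kd derived from titration.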

The target of assay [2] is T1, PDZ2 (second PDZ domain, 1361-1456) from human PTP1E/PTPL1. Description: Fluorescence binding affinity of peptide to PDZ2.
Assay [3] concerns the target T2, APC C-terminal peptide (Homo sapiens).
T2 chain: GSYLVTSV
In words: NMR titration.

Three molecules from paper PMC3001272 (Biochemistry, 2010) can be followed below.

Where a SMILES comes first, the peptide text is derived from it.

What is called Kd is the equilibrium constant for the complex coming apart. A high value points to lower affinity. Turning to `CC(C)C[C@H](NC(=O)[C@H](Cc1ccc(O)cc1)NC(=O)[C@H](CO)NC(=O)CN)C(=O)N[C@H](C(=O)N[C@H](C(=O)N[C@@H](CO)C(=O)N[C@H](C(=O)O)C(C)C)[C@@H](C)O)C(C)C` [APC] (H-GSYLVTSV-OH), binding in assay [1] was characterised by a dissociation constant (Kd) of 10 µM.

The molecule `CC(=O)N[C@@H](CCC(=O)O)C(=O)N[C@@H](CC(N)=O)C(=O)N[C@@H](CCC(=O)O)C(=O)N[C@@H](CCC(N)=O)C(=O)N[C@H](C(=O)N[C@@H](CO)C(=O)N[C@@H](C)C(=O)N[C@H](C(=O)O)C(C)C)C(C)C` [RA-GEF2] (Ac-ENEQVSAV-OH) returned a Kd in assay [2] of 10 µM.

B1: PTP1E (PTPL1) PDZ2 1361-1456 (protein)
chain: PKPGDIFEVELAKNDNSLGISVTGGVNTSVRHGGIYVKAVIPQGAAESDGRIHKGDRVLAVNGVSLEGATHKQAVETLRNTGQVVHLLLEKGQSPT
As to B1, in assay [3], the Kd was 10 µM.
